From PubChem BioAssay
Shown are actives, neighbours in structure and some others; about 5.8% of the full set was active somewhere.
GASC1 inh: KDM4C (human) demethylase inhibition | Q9H3R0 | inhibition, % at 12.5 µM | GST-KDM4C 2-372, H3K9me3 peptide, LANCE TR-FRET | actives 0.15% (n = 96,000);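 active = mean replicate inhibition above about 25%, with at least 55% of replicates also reaching it, limit read from the data, passing the limit was not always enough; inconclusive = only one of those two conditions met; inactive = neither condition met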
Target sequence (Q9H3R0 2-372 limits assumed): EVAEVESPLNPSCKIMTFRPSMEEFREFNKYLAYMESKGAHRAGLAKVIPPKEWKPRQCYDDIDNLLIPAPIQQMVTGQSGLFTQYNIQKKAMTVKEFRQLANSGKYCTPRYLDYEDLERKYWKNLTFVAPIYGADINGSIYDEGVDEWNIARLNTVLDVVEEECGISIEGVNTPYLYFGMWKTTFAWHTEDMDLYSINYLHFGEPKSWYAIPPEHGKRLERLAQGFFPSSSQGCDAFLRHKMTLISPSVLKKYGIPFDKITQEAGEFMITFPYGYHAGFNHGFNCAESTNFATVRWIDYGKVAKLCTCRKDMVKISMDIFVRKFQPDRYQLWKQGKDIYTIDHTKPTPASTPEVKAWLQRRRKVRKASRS
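Material: GST-tagged GASC-1 (JMJD2C) catalytic fragment, aa 2-372. Input: enzyme final amount 10 nM. Medium: HEPES buffer, pH 7.5, plus ascorbate. Reagent: H3K9me3 peptide substrate, Fe(II), 2-oxoglutarate. Doses: single dose. Times: reaction 30 min RT, detection step 1 h RT. Measured by: LANCE TR-FRET. Evaluation: Fall in 671/618 emission ratio as inhibition.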
Pf Dd2 inh: blocks growth of Plasmodium falciparum Dd2 parasites; P. falciparum Dd2 growth, SYBR Green, 72 h; stronger effect = lower value; actives 2.3% (n = 94,000); activity change, % at 10 µM; AID 1159554; in the data active = activity change below about -80%; inconclusive = no clear call, values can overlap the other calls
IDH1 R132H inh: blocks human IDH1 R132H reductase activity; O75874; diaphorase/resazurin fluorescence, 60 min; inhibition, % at 10 µM; actives 0.18% (n = 70,000); in the data active = inhibition above about 34%; inconclusive = no clear call, values can overlap the other calls; inactive = below about 11%;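 note: 0% = DMSO and 100% = no enzyme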
Target sequence (O75874 whole entry R132H): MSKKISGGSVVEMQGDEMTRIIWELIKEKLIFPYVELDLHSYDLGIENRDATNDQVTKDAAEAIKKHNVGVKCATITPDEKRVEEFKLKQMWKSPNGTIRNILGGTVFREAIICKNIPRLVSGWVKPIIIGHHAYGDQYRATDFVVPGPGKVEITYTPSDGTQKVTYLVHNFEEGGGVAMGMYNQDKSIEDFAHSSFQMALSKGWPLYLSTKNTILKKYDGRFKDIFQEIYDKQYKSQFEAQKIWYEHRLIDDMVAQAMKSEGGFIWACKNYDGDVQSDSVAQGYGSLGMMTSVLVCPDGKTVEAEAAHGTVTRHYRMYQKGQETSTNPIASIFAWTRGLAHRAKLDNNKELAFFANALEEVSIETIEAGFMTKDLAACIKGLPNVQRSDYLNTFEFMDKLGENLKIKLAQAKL
T cruzi growth-1: blocks T. cruzi growth in NIH3T3 culture | T. cruzi beta-gal in NIH3T3, GalScreen luminescence, 90 h | inhibition, % at 8.34 µM | actives 5.9% (n = 77,000) | AID 624255;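 active = mean inhibition above about 93%, with at least 55% of replicates each passing it, limit read from the data, passing the limit was not always enough; inconclusive = only one of those two conditions holds; inactive = neither condition holds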
T cruzi growth-2: inhibitors of T. cruzi proliferation. shares compounds with T cruzi growth-1. T. cruzi beta-gal in NIH3T3, GalScreen luminescence, 90 h. inhibition, % at 8.35 µM. actives 72% (n = 5,600). AID 651739;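 active = mean replicate inhibition above about 95% and at least 55% of replicates individually reaching it, limit read from the data; inconclusive = only one of the two criteria is met; inactive = neither criterion is met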
T cruzi growth-3: inhibitors of T. cruzi proliferation; T. cruzi beta-gal in NIH3T3, GalScreen luminescence, 90 h; AID 651740; actives 21% (n = 5,600); shares compounds with T cruzi growth-1; inhibition, % at 2.09 µM;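 active = mean inhibition above about 95%, with at least 55% of replicates also reaching it, limit read from the data; inconclusive = meets just one of the two conditions; inactive = meets neither condition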;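 note: plate controls were neutral control median for no effect and positive control median for full effect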
3T3 cytotox: kills mouse NIH/3T3 fibroblasts; cytotoxicity (signal decrease), % at 8.35 µM; shares compounds with T cruzi growth-1; actives 14% (n = 5,600); AID 651742; NIH/3T3 viability, CellTiter-Glo ATP luminescence, 90 h;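 active = mean signal decrease across replicates above about 35% based on untreated-well scatter, with enough replicates individually passing, limit read from the data; inconclusive = no rule stated though some were filed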;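 note: 0% = median of neutral control wells and 100% = median of positive control wells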
3T3 cytotox 2: kills mouse NIH/3T3 fibroblasts | shares compounds with T cruzi growth-1 | NIH/3T3 viability, CellTiter-Glo ATP luminescence, 90 h | inhibition, % at 24.9 µM | actives 56% (n = 5,600) | AID 651744;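 active = mean loss of cell viability signal at or above a set limit, and enough replicates individually reaching it; inconclusive = meets only the mean limit or only the replicate share; inactive = meets neither condition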;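 note: 0% = median of neutral control wells and 100% = median of positive control wells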
An asterisk follows results filed as active; ? = inconclusive; · = not tested or not shown.

SMILES | GASC1 inh | Pf Dd2 inh | IDH1 R132H inh | T cruzi growth-1 | T cruzi growth-2 | T cruzi growth-3 | 3T3 cytotox | 3T3 cytotox 2
C[C@@H]1CN([C@H](C)CO)S(=O)(=O)c2ccc(C#Cc3ccccc3)cc2O[C@H]1CN(C)S(=O)(=O)c1cn(C)cn1 | -1.5 | -86.1* | -4.2 | 99.5* | 107.0* | 37.4 | 66.7* | 50.9*
C[C@@H]1CN([C@H](C)CO)C(=O)Cc2cc(NC(=O)Cc3cn(C)c4ccccc34)ccc2O[C@@H]1CN(C)Cc1ccc(Oc2ccccc2)cc1 | -1.5 | -27.6 | -0.2 | 58.7 | · | · | · | ·
C/C=C/c1ccc([C@H]2[C@@H](CO)N3CCCCN(C(=O)C4CCCC4)C[C@@H]23)cc1 | 1.5 | -10.0 | · | 106.7* | 107.8* | 86.4 | 1.4 | 5.2
CCc1cnc(N2[C@H](C#N)[C@@H](c3ccccc3)[C@H]2CO)s1 | -1.1 | 20.5 | · | 6.5 | · | · | · | ·
O=C(O)CCN1C(=O)c2cccc3c([N+](=O)[O-])ccc(c23)C1=O | · | · | -0.1 | · | · | · | · | ·
OC[C@H]1[C@H](c2ccc(C#Cc3ccccc3)cc2)[C@@H]2CN(CC3CCOCC3)CCCCN12 | -1.1 | -63.1 | · | ? | 105.6* | 56.5 | 30.9 | 106.2*
COCCNC(=O)C[C@H]1CC[C@@H]2[C@H](COC[C@@H](O)CN2Cc2cccc(-c3ccncc3)c2)O1 | 0.0 | 9.0 | · | 108.6* | 91.6 | 86.8 | -3.3 | 3.4
COc1ccc(OC(=O)N(C)C[C@H]2OCc3cn(nn3)CCCC(=O)N([C@H](C)CO)C[C@H]2C)cc1 | 1.5 | 2.3 | -0.2 | 22.0 | · | · | · | ·
C[C@H](CO)N1C[C@H](C)[C@@H](CN(C)S(=O)(=O)c2ccccc2)OCCCC[C@H](C)Oc2ccc(NS(=O)(=O)c3ccc(Cl)cc3)cc2C1=O | 24.6 | -4.2 | · | 114.5* | 100.6* | 67.2 | 30.1 | 8.8
OC[C@@H]1[C@@H](c2ccc(C#Cc3ccccc3F)cc2)[C@H]2CN(Cc3cncnc3)CCCCN12 | 1.2 | -51.6 | · | 92.3 | · | · | · | ·
COc1ccccc1CNC(=O)C[C@H]1CC[C@@H]2[C@H](COC[C@H](O)CN2Cc2cccc(-c3ccncc3)c2)O1 | 3.2 | · | · | 120.7* | 102.4* | 93.9 | 23.5 | 25.0*
Cc1cccc(NC(=O)CNS(=O)(=O)c2ccc(Br)cc2)c1C | · | · | 1.4 | · | · | · | · | ·
CC(Oc1ccc(Br)cc1)c1nc(-c2ccccn2)no1 (configuration not stated) | · | · | -0.1 | · | · | · | · | ·
C[C@H](CO)N1C[C@H](C)[C@H](CN(C)CC2CCCCC2)OCCCC[C@H](C)Oc2ccc(NC(=O)Nc3ccc(C(F)(F)F)cc3)cc2C1=O | -0.5 | -78.2 | · | 95.0* | 90.7 | 106.5* | 120.3* | 104.9*
COC(=O)C[C@H]1C[C@@H]2c3cc(NC(=O)Nc4ccc(C(F)(F)F)cc4)ccc3O[C@@H]2[C@@H](CO)O1 | -2.5 | -37.5 | 2.4 | 103.8* | 108.3* | 30.3 | 9.7 | 25.3*
CN1C(=O)c2cc(NC(=O)Cc3cccs3)ccc2OC[C@@H]2O[C@H](CC(=O)N[C@H]3CCN(Cc4ccccc4)C3)CC[C@H]21 | -0.4 | · | · | -63.5 | · | · | · | ·
COc1ccc(C#Cc2cnc3c(c2)C(=O)N([C@@H](C)CO)C[C@@H](C)[C@@H](CN(C)C)O3)cc1 | -1.5 | -58.1 | 0.0 | 73.6 | · | · | · | ·
Cc1cc2ccccc2n2c(SCC(=O)NCc3ccco3)nnc12 | · | · | -0.5 | · | · | · | · | ·
C[C@@H]1CN([C@@H](C)CO)C(=O)c2cccc(NC(=O)Nc3ccc(C(F)(F)F)cc3)c2O[C@H]1CN(C)Cc1ccc2c(c1)OCO2 | · | -47.7 | · | ? | 105.3* | 117.3* | 2.7 | 54.9*
O=C(C1CCC1)N1CCCCN2[C@@H](CO)[C@H](c3ccc(C#CC4CCCC4)cc3)[C@@H]2C1 | · | -26.4 | · | 98.1* | 103.9* | 92.5 | 40.3* | 104.8*
COc1ccc(-c2ccc([C@H]3[C@H](C#N)N(C(=O)C4CCCC4)[C@H]3CO)cc2)cc1 | -4.5 | -26.4 | · | 100.3* | 90.5 | 52.5 | 16.7 | 19.7
CCOC(=O)c1ccc(NC(=O)C2C3CCC(C3=C(C)C)C2C(=O)O)cc1 (configuration not stated) | · | · | -0.7 | · | · | · | · | ·
COc1ccc(C(=O)CSc2nnc(-c3ccccc3)n2-c2ccccc2)cc1 | · | · | 0.2 | · | · | · | · | ·
C[C@H](CO)N1C[C@H](C)[C@@H](CN(C)Cc2ccc(-c3ccccc3)cc2)Oc2ccc(NC(=O)c3ccncc3)cc2CC1=O | 0.2 | -79.1 | -4.9 | 125.1* | 112.1* | 81.9 | 18.7 | 106.3*
COC(=O)C1CC2=CC(=O)CCC2(C)C23OC2CC2(C)C(CCC24CCC(=O)O4)C13 (configuration not stated) | · | · | -0.2 | · | · | · | · | ·
SMILES | GASC1 inh | Pf Dd2 inh | IDH1 R132H inh | T cruzi growth-1 | T cruzi growth-2 | T cruzi growth-3 | 3T3 cytotox | 3T3 cytotox 2
COc1ccccc1CNC(=O)C[C@@H]1CC[C@H]2[C@@H](COC[C@@H](O)CN2Cc2cccc(-c3ccncc3)c2)O1 | -0.3 | · | · | 121.9* | 81.8 | 92.8 | 48.1* | 43.6*
CC(C)CC#Cc1ccc2c(c1)O[C@@H](CN(C)C(=O)Cc1ccccc1)[C@@H](C)CN([C@@H](C)CO)S2(=O)=O | 5.1 | -42.5 | 11.4 | 125.8* | 103.0* | 69.3 | -0.1 | 104.3*
CCCC#Cc1ccc2c(c1)O[C@H](CN(C)C(=O)C1CCC1)[C@@H](C)CN([C@@H](C)CO)S2(=O)=O | -0.2 | -33.3 | · | 107.9* | 101.6* | 56.1 | 12.3 | 39.0*
CC1OC(OCC2OC(OCC3(C)C(O)CCC4(C)C3CCC3(C)C4CCC4C5=CC(C)(C)CCC5(C(=O)O)CCC43C)C(O)C(O)C2O)C(O)C(O)C1O (configuration not stated) | · | · | 4.4 | · | · | · | · | ·
O=S(=O)(c1ccccc1)N1CCCCN2[C@H](CO)[C@@H](c3ccc(C#Cc4ccccc4)cc3)[C@H]2C1 | 1.2 | -17.2 | · | 103.5* | 107.0* | 103.3* | 56.5* | 91.6*
C[C@H](CO)N1C[C@H](C)[C@@H](CN(C)Cc2ccccc2)Oc2c(NC(=O)c3ccncc3)cccc2C1=O | 0.1 | -27.8 | · | 65.3 | · | · | · | ·
Cc1nn(-c2ccccc2)nc1-c1nnc(-c2ccc(Cl)c(Cl)c2)o1 | · | · | -1.6 | · | · | · | · | ·
Cc1ccc(-c2ccc([C@@H]3[C@H](CO)N4CCCCN(S(=O)(=O)c5cccc(C)c5)C[C@@H]34)cc2)cc1 | · | -78.6 | · | 107.8* | ? | 97.6* | 33.7 | 104.3*
